One experiment relates to Bacillus spizizenii. The experiment is described as follows: Antibacterial activity against Bacillus subtilis ATCC 6633 after 24 hrs by MTT assay. The format is functional. Conditions: ATCC 6633, 24 h. The procedure, abridged: (§1)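 Broth microdilution per CLSI; compounds dissolved in DMSO (stock […]) and serially diluted in sterilized liquid medium (50% v/v DMSO in PBS). Inoculum about 10^5 cfu/mL, incubated 37 °C for 24 h. Growth read colorimetrically with MTT dye, OD at 550 nm; MIC50 determined.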
(In general: Tetrazolium assays rely on reduction of a dye to a coloured formazan, in cell work by metabolically active cells.)

The next experiment relates to MDA-MB-435. The experiment is described as follows: Cytotoxicity against human MDA-MB-435 cells after 48 hrs by MTT assay. Format: functional, cell-based. To be noted: MDA-MB-435, 48 h. The procedure, abridged:
(§2)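 Cells seeded at 2 × 10^4 cells/mL, preincubated 24 h at 37 °C, 5% CO2. Compounds from DMSO mother solutions diluted in complete medium (DMSO ≤0.1%), added at pre-set concentrations with 5-fluorouracil and cisplatin as references. 48 h exposure, then MTT (2.5 mg/mL in PBS) 4 h, SDS/isobutanol/HCl solubilisation overnight, OD 570 nm. Triplicate wells, assays repeated ≥3 times; IC50.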

Another experiment has as its system Huh-7. Description: Cytotoxicity against human HuH7 cells after 48 hrs by MTT assay. Format: functional, cell-based. To be noted: Huh-7, 48 h. The procedure, abridged: as §2
In the next experiment the test system is Pseudomonas putida. Description: Antibacterial activity against Pseudomonas putida ATCC 49128 after 24 hrs by MTT assay. The format is functional. Conditions: ATCC 49128, 24 h. In a few lines:
as §1

In a further experiment the test system is Escherichia coli. The experiment is described as follows: Antibacterial activity against Escherichia coli ATCC 35218 after 24 hrs by MTT assay. Format: functional. Conditions: ATCC 35218, 24 h. The procedure, abridged:
as §1

A further experiment deals with A549. Description: Cytotoxicity against human A549 cells after 48 hrs by MTT assay. To be noted: A549, 48 h. Format: functional, cell-based. In a few lines: as §2
For another experiment, the system named is Staphylococcus aureus. The experiment is described as follows: Antibacterial activity against Staphylococcus aureus ATCC 25923 after 24 hrs by MTT assay. Conditions: ATCC 25923, 24 h. The format is functional. The procedure, abridged:
as §1

In brackets after ≈: the same amount, converted by molar mass.

In ChEMBL document CHEMBL3108780, “Synthesis, characterization, cytotoxicity and antibacterial activity of an anthracenyl-linked bis(pyrazolyl)methane ligand and its zinc(II) complexes” (Eur J Med Chem, 2014) one finds MIC50 and IC50 data, which are given here for 3 compounds.

In the case of `c1ccc2c(C(n3cccn3)n3cccn3)c3ccccc3cc2c1`, the MIC50 (usually an inhibitory concentration at the 50% level, which refers to growth in some studies and to a panel of isolates in others) turned out to be 3.26 µg/mL (≈ 10 µM) in the experiment on Bacillus spizizenii, 1.54 µg/mL (≈ 4.76 µM) with Pseudomonas putida, 4.8 µg/mL (≈ 14.8 µM) with Escherichia coli and 2.13 µg/mL (≈ 6.57 µM) in the experiment with Staphylococcus aureus. The values for the IC50 in the experiment on MDA-MB-435, with Huh-7 and in the experiment on A549 were 23.8 µg/mL (≈ 73.3 µM), 28 µg/mL (≈ 86.2 µM) and 9.77 µg/mL (≈ 30.1 µM), respectively.
`O=C(N[C@H](CO)[C@H](O)c1ccc([N+](=O)[O-])cc1)C(Cl)Cl` [CHLORAMPHENICOL]: the MIC50 with Bacillus spizizenii stood at 1.25 µg/mL (≈ 3.88 µM); against Pseudomonas putida, 0.182 µg/mL (≈ 0.563 µM); with Escherichia coli it was 3.04 µg/mL (≈ 9.41 µM); with Staphylococcus aureus it was 0.499 µg/mL (≈ 1.54 µM).
As to `O=c1[nH]cc(F)c(=O)[nH]1` [FLUOROURACIL], the IC50 (in general, the concentration at which inhibition is half-maximal) in the experiment on MDA-MB-435 is 25.6 µg/mL (≈ 197 µM); with Huh-7, 20 µg/mL (≈ 154 µM); in the experiment on A549 it was 24.9 µg/mL (≈ 191 µM).
